Drawing on ChEMBL document CHEMBL1139238, “Preparation of two sets of 5,6,7-trioxygenated dihydroflavonol derivatives as free radical scavengers and neuronal cell protectors to oxidative damage” (Bioorg Med Chem, 2009), this text covers Activity, IC50 and EC50 for 17 compounds.

Data set [1] relates to PC-12. The data set can be described thus: Cytoprotective activity against H2O2-induced cell death in rat PC12 cells assessed as increase in cell viability at 16 ug/ml preincubated 2 hrs before H2O2 challenge measured after 4 hrs by MTT assay relative to control. Type of data set: functional. The essentials: (§1)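 PC12 cells from Shanghai Institute of Cell Biology, grown at 37 °C in 5% CO2 in high-glucose DMEM with 10% heat-inactivated calf serum and penicillin/streptomycin. Cells seeded at 6×10^3/well and used 36 h later. Compound in DMSO diluted in medium, 2 h pretreatment, then 500 µM H2O2 (final) for 4 h. MTT (5 mg/mL) for 3 h, formazan dissolved in DMSO, read at 570 nm. Gain is %OD(drug)/OD(normal) minus %OD(DMSO)/OD(normal).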
A general note: Tetrazolium dyes change colour on reduction, which living cells bring about.

Data set [2] concerns Liver. The data set can be described thus: tissue or blood. Particulars: Rattus norvegicus, 1 h.
Data set [3] addresses Xanthine dehydrogenase/oxidase (Rattus norvegicus) (UniProt P22985). The data set can be described thus: Inhibition of xanthine oxidase assessed as formation of formazan after 2 hrs by spectrophotometry. Also on record: concentration or dose not given beside the values.
Data set [4] concerns PC-12. The data set can be described thus: Cytoprotective activity against H2O2-induced cell death in rat PC12 cells assessed as increase in cell viability at 8 ug/ml preincubated 2 hrs before H2O2 challenge measured after 4 hrs by MTT assay relative to control. Type of data set: functional. Put shortly:
as §1

Data set [5] has as its system PC-12. The data set can be described thus: Cytoprotective activity against H2O2-induced cell death in rat PC12 cells assessed as increase in cell viability at 32 ug/ml preincubated 2 hrs before H2O2 challenge measured after 4 hrs by MTT assay relative to control. It is filed as functional. Put shortly: as §1
Data set [6] concerns Radical scavenging activity. In words: Antioxidant activity assessed as DPPH free radical scavenging activity by spectrophotometry. Type of data set: functional. Put shortly:
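DPPH (0.4 mg/mL) in methanol mixed with compounds (DMSO solutions) at various concentrations. Incubated 30 min at 37 °C, absorbance read at 517 nm. Methanolic DPPH alone serves as control; quercetin and vitamin C are the reference scavengers.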
For orientation: Loss of DPPH colour is used to gauge radical scavenging.

Data set [7] can be described thus: Antioxidant activity assessed as superoxide radical scavenging activity by spectrophotometry. It is filed as functional. The essentials: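 Superoxide generated by NADH (78 μM), nitroblue tetrazolium (50 μM) and phenazine methosulfate (5 μM) in 16 mM Tris–HCl, pH 8.0, with compounds at various concentrations. Read at 560 nm after 5 min at room temperature. Blanks lack phenazine methosulfate; quercetin and vitamin C are references.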

Data set [8] relates to PC-12. The data set can be described thus: Cytoprotective activity against H2O2-induced cell death in rat PC12 cells assessed as increase in cell viability preincubated 2 hrs before H2O2 challenge measured after 4 hrs by MTT assay. It is filed as functional, cell-based.
In data set [9] the test system is Liver. In words: Antioxidant activity against FeSO4-induced lipid peroxidation in rat liver homogenate assessed as inhibition of malondialdehyde release at < 5 uM after 1 hr by thiobarbituric acid assay relative quercetin. Type of data set: functional, tissue-based. The essentials: (§2)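 Rat (Sprague-Dawley) liver homogenate in ice-cold PBS; peroxidation driven by FeSO4 (4 μM) plus vitamin C (50 μM). Compounds at 0.1–100 μM, 37 °C for 1 h in capped tubes. Then 20% TCA for 30 min at room temperature, followed by 0.1 M HCl and 1% TBA at 99 °C for 1 h. After centrifugation, MDA read at 532 nm. Quercetin is the standard; n = 3, means ± SD.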

Data set [10] deals with Liver. The data set can be described thus: Antioxidant activity against FeSO4-induced lipid peroxidation in rat liver homogenate assessed as inhibition of malondialdehyde release at 6 to 100 uM after 1 hr by thiobarbituric acid assay relative quercetin. Type of data set: functional, tissue-based. The essentials: as §2
Data set [11] has as its target Xanthine dehydrogenase/oxidase (Rattus norvegicus) (UniProt P22985). The data set can be described thus: Inhibition of xanthine oxidase assessed as formation of formazan at 16 ug/ml after 2 hrs by spectrophotometry.

Each structure is given as a SMILES string. Calls of active or inactive are those of the source. The rule behind the calls is not given here.

Xanthine dehydrogenase/oxidase (Rattus norvegicus), sequence (P22985 whole entry, looked up): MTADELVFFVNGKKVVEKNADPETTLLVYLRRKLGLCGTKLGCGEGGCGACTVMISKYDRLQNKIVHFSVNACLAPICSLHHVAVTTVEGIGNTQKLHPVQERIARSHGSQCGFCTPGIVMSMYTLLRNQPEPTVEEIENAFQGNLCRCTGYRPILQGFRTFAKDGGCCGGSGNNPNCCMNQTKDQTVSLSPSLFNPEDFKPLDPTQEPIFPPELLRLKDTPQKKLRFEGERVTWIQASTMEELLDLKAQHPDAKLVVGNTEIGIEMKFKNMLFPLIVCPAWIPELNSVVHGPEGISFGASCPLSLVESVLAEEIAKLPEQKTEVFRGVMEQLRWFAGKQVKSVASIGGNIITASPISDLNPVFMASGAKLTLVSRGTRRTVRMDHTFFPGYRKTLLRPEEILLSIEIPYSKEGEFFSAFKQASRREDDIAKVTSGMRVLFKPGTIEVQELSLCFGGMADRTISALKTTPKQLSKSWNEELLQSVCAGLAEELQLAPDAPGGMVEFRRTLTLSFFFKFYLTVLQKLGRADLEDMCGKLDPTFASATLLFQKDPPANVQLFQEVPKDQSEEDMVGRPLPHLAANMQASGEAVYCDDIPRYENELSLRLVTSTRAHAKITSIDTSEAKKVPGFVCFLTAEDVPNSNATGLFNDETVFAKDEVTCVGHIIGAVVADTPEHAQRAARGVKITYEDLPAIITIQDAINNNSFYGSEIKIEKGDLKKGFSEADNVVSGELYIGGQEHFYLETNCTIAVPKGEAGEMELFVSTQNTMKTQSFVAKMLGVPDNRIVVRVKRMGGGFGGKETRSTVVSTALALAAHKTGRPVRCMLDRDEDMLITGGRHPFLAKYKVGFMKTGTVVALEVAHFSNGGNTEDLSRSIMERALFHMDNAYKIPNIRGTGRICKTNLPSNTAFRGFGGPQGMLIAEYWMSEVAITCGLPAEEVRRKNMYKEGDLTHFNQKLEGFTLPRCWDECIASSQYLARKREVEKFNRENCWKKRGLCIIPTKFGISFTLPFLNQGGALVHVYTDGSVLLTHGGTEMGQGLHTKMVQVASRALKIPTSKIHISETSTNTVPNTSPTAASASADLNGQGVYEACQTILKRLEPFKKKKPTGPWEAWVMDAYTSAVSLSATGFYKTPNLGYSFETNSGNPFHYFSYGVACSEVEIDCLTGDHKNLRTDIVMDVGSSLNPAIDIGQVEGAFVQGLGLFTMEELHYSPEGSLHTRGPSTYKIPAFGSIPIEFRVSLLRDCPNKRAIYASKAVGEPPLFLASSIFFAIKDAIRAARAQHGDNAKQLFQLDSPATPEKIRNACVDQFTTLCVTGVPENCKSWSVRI

The term IC50 denotes the midpoint of a concentration-inhibition curve. For the compound `COc1ccc([C@@H]2Oc3cc(OC)c(OC)c(OC)c3C(=O)[C@@H]2O)cc1OC` (racemic), the Activity is 1.9% in data set [1], 46.6% in data set [3], -2.5% in [4] and 2.4% in data set [5]. In addition, the IC50 in [2] turned out to be 28.6 µM.
Broadly, the EC50 is the concentration needed to bring the measured effect to its halfway point. Turning to `O=C1O[C@H]([C@@H](O)CO)C(O)=C1O` [ASCORBIC ACID], the values for the EC50 in data set [6] and in data set [7] were 154 µM and 256 µM, respectively.
In the same order, the values of `COc1ccc([C@H]2Oc3cc(OC)c(OC)c(OC)c3C(=O)[C@@H]2O)cc1O` (racemic) are 124 µM and 112 µM.
As to `COc1cc2c(c(OC)c1O)C(=O)[C@H](O)[C@@H](c1ccc(O)cc1)O2` (racemic), the Activity in data set [1] was 13.4%; in [3], 19.8%; in [4] it was -3.8%; in [5], 19.1%. In addition, in data set [6], the EC50 was 35.3 µM.
For the compound `COc1ccc([C@H]2Oc3cc(OC)c(O)c(OC)c3C(=O)[C@@H]2O)cc1` (racemic), the Activity in data set [1] worked out at 37.2%; in data set [3], 21.1%; in data set [4] it was 19.5%; in data set [5] it was 53.6%. This compound came in with an IC50 in [2] of 11.9 µM. In addition, the EC50 in [6] stood at 94.9 µM; in data set [8], 82.4 µM.
On to `COc1cc([C@H]2Oc3cc(OC)c(OC)c(OC)c3C(=O)[C@@H]2O)ccc1O` (racemic), for which the result in data set [9] was inactive. In data set [2], this compound showed an IC50 of 5.5 µM. The EC50 amounted to 27.8 µM in data set [6] and 97.1 µM in [7]. The outcome in data set [10] was Active.
Regarding `O=c1c(O)c(-c2ccc(O)c(O)c2)oc2cc(O)cc(O)c12` [QUERCETIN], the figures for the Activity in data set [1], in data set [4] and in data set [5] were 42.6%, 28.9% and 61.7%, respectively. In addition, the IC50 in data set [2] turned out to be 6 µM. Moreover, the EC50 in data set [6] worked out at 5.5 µM; in data set [7], 40.6 µM; in [8], 68.3 µM.
For the compound `COc1cc2c(c(OC)c1O)C(=O)[C@H](O)[C@H](c1ccc3c(c1)OCO3)O2` (racemic), the Activity in data set [1] is 0.3%; in data set [3], 12.5%; in data set [4], 0.1%; in [5] it was 0.5%. This compound also showed a half-maximal inhibitory concentration (IC50) in data set [2] of 6.4 µM. For the same compound, the EC50 in [6] was determined as 18.4 µM; in [7], 93.6 µM.
In [2], `COc1cc([C@@H]2Oc3cc(OC)c(OC)c(OC)c3C(=O)[C@@H]2O)cc(OC)c1O` (racemic) had an IC50 of 10.4 µM. Besides, the EC50 in data set [6] was found to be 54.1 µM; in data set [7], 55.5 µM.
For `COc1ccc([C@@H]2Oc3cc(OC)c(O)c(OC)c3C(=O)[C@@H]2O)cc1OC` (racemic), the Activity in data set [1] worked out at 19.8%; in [3], 74.3%; in data set [4], 2.9%; in data set [5], 22%. Moreover, the EC50 in [6] came to 35.9 µM; in [7], 50 µM. Besides, the IC50 in [11] came out at 16 µM.
On to `COc1cc([C@@H]2Oc3cc(OC)c(OC)c(OC)c3C(=O)[C@@H]2O)cc(OC)c1OC` (racemic), for which the Activity came out at 9.2% in data set [1], 28.9% in data set [3], 2.1% in [4] and 15.1% in data set [5]. In addition, the IC50 in [2] is 19.6 µM.
Take `COc1cc2c(c(OC)c1OC)C(=O)[C@H](O)[C@@H](c1ccc(O)cc1)O2` (racemic): the Activity in data set [1] was 5.1%; in data set [3] it was 0.2%; in data set [4] it was -1.4%; in [5], 17.1%.
Regarding `COc1cc([C@@H]2Oc3cc(OC)c(O)c(OC)c3C(=O)[C@@H]2O)ccc1O` (racemic), the Activity in data set [1] is 0.5%; in data set [3] it was 15.4%; in data set [4], -0.2%; in [5], 1.6%. In data set [2], the IC50 was 1.9 µM. In addition, the EC50 turned out to be 42.8 µM in data set [6] and 97.2 µM in data set [7].
Consider `COc1cc2c(c(OC)c1OC)C(=O)[C@H](O)[C@@H](c1ccc(O)c(O)c1)O2` (racemic), for which the Activity in data set [1] is listed as 56.1%; in data set [3], 58.9%; in [4] it was 40.5%; in data set [5] it was 74.5%. Moreover, the IC50 worked out at 10.4 µM in data set [2] and 96.7 µM in [11]. The EC50 is 7.3 µM in [6], 100 µM in data set [7] and 33.1 µM in [8].
On to `COc1cc2c(c(OC)c1OC)C(=O)[C@H](O)[C@H](c1ccc3c(c1)OCO3)O2` (racemic), for which the Activity was determined as 5.4% in data set [1], 0.8% in data set [3], 1.4% in [4] and 4.5% in data set [5]. Further, in data set [7], the EC50 was found to be 80.3 µM.
Consider `COc1cc2c(c(OC)c1OC)C(=O)[C@H](O)[C@H](c1ccccc1O)O2` (racemic), for which the IC50 in data set [2] came to 26.7 µM. In addition, the results for the EC50 in data set [6] and in data set [7] were 82.4 µM and 164 µM, respectively.
Take `COc1ccc([C@@H]2Oc3cc(OC)c(OC)c(OC)c3C(=O)[C@@H]2O)cc1` (racemic): the Activity amounted to 3.4% in [1], 24.9% in [3], 0.6% in [4] and 2.1% in [5].
